In brackets after ≈: the same amount, converted by molar mass.
How the values were obtained:
Assay type in all cases: functional
Ustilago maydis = experiment: The compound was evaluated for zone inhibition against Ustilago zeae (MF1996) using disk diffusion assay; 28 Fuzzy edges
Summary of the method: (§1)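 Filter-paper disks (6.2 mm) loaded with 25 μL of a 250 μg/mL methanol solution, dried at room temperature, laid on seeded agar and rewet with 25 μL 10% aqueous Me₂SO. Media were unbuffered, pH ca. 4.5–5.6: potato dextrose agar for filamentous fungi, sabouraud dextrose agar for yeasts, unless noted. Inhibition zone diameter read after overnight incubation, ±1 mm. Zone edges scored fuzzy, slightly hazy, hazy or very hazy.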

Saccharomyces cerevisiae [1] = experiment: The compound was evaluated for mean zone diameter (inhibition) against yeast at the concentration of 250 ug/mL
Summary of the method: (§2)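 Filter-paper disk diffusion (6.2 mm disks) with drug in methanol at the stated level, 25 μL per disk. Disks were air-dried at room temperature, laid on seeded agar, rewet with 25 μL 10% aqueous Me₂SO and incubated overnight. Media were unbuffered, pH ca. 4.5–5.6. The panel was 21 yeasts and 21 filamentous fungi. Zones of 0 mm were excluded from means.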

Candida albicans [2] = experiment: The compound was tested for antifungal activity against Candida albicans My1029 using agar dilution assay
Summary of the method: (§3)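 Standardized agar dilution in Kimmig agar with 5% glycerol. Lysosomotropic detergents solubilized in 10% Me₂SO. Twofold serial dilutions in sterile distilled water gave final agar concentrations of 128 to 0.06 μg/mL. Stated error ±1 dilution stage.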

Candida parapsilosis [3] = experiment: The compound was tested for antifungal activity against Candida parapsilosis MY1009 using agar dilution assay; details: Lodderomyces parapsilosis; summary of the method: as §3
Nakaseomyces glabratus [4] = experiment: The compound was evaluated for zone inhibition against Torulopsis glabrata MY1062 using disk diffusion assay; summary of the method: as §1
Saccharomyces cerevisiae [5] = experiment: The compound was evaluated for mean zone diameter (inhibition) against yeast at the concentration of 62.5 ug/mL; summary of the method: as §2
Fusarium oxysporum = experiment: The compound was evaluated for zone inhibition against Fusarium oxysporum (MF4014) using disk diffusion assay; summary of the method: as §1
Pichia kudriavzevii = experiment: The compound was tested for antifungal activity against Candida krusei MY1020 using agar dilution assay; summary of the method: as §3
Penicillium [6] = experiment: The compound was evaluated for zone inhibition against Penicillium sp (MF5016) using disk diffusion assay; 25 Fuzzy edges; summary of the method: as §1
Candida albicans [7] = experiment: The compound was tested for antifungal activity against Candida albicans MY1055 using agar dilution assay; summary of the method: as §3
Nakaseomyces glabratus [8] = experiment: The compound was tested for antifungal activity against Torulopsis glabrata MY1059 using agar dilution assay
Summary of the method: (§4)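 Standardized agar dilution on Kimmig agar with 5% glycerol. Detergents solubilized in 10% Me2SO; desoxycholate-stabilized amphotericin B diluted and titrated in sterile distilled water. Twofold dilutions in sterile distilled water gave final agar concentrations of 128 to 0.06 μg/mL. Error limit ±1 dilution stage.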

Papiliotrema laurentii [9] = experiment: The compound was evaluated for zone inhibition against Cryptococcus laurentii MY1077 using disk diffusion assay; 22 Fuzzy edges; summary of the method: as §1
Candida albicans [10] = experiment: The compound was tested for antifungal activity against Candida stellatoidea MY1017 using agar dilution assay; summary of the method: as §4
Rhizomucor miehei = experiment: The compound was evaluated for zone inhibition against Rhizomucor miehei (MF4784) using disk diffusion assay; summary of the method: as §1
Kluyveromyces marxianus [11] = experiment: The compound was tested for antifungal activity against Candida pseudotropicalis MY1040 using agar dilution assay; summary of the method: as §3
Saccharomyces cerevisiae [12] = experiment: The compound was evaluated for zone inhibition against Saccharomyces cerevisiae MY410 using disk diffusion assay; 9 Fuzzy edges; summary of the method: as §1
Phoma = experiment: The compound was evaluated for zone inhibition against Phoma sp (MF4332) using disk diffusion assay; 23 Fuzzy edges; summary of the method: as §1
Saccharomyces cerevisiae [13] = experiment: The compound was evaluated for zone inhibition against Saccharomyces cerevisiae YED MY34 using disk diffusion assay; summary of the method: as §1
Penicillium [14] = experiment: The compound was evaluated for zone inhibition against Penicillium sp (MF5020) using disk diffusion assay; 21 Fuzzy edges; summary of the method: as §1
Naganishia albida = experiment: The compound was evaluated for zone inhibition against Cryptococcus albidus MY1070 using disk diffusion assay; 23 Fuzzy edges
Summary of the method: (§5)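 Disk diffusion: 25 μL of 250 μg/mL drug in methanol on 6.2 mm paper disks, dried at room temperature, placed on seeded agar and rewet with 25 μL 10% aqueous Me₂SO. Zones were read after overnight incubation, ±1 mm. Media were unbuffered, pH ca. 4.5–5.6: potato dextrose agar for filamentous fungi, Sabouraud dextrose for yeasts, unless YNB (76 mM ammonium sulfate, sole nitrogen source) or YED is named. Zone edges were scored fuzzy, slightly hazy, hazy or very hazy.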

Candida albicans [15] = experiment: The compound was tested for antifungal activity against Candida albicans MY1013 using agar dilution assay; summary of the method: as §3
Aspergillus flavus = experiment: The compound was tested for antifungal activity against Aspergillus flavus MF0383 using agar dilution assay; summary of the method: as §3
Cephalosporium = experiment: The compound was evaluated for zone inhibition against Cephalosporium sp (MF4641) using disk diffusion assay; summary of the method: as §5
Papiliotrema laurentii [16] = experiment: The compound was evaluated for zone inhibition against Cryptococcus laurentii MY1074 using disk diffusion assay; 16 slightly hazy; summary of the method: as §1
Saccharomyces cerevisiae [17] = experiment: The compound was evaluated for mean zone diameter (inhibition) against yeast at the concentration of 125 ug/mL; summary of the method: as §2
Cercospora beticola = experiment: The compound was evaluated for zone inhibition against Cercospora beticola (MF4608) using disk diffusion assay; 22 Fuzzy edges; summary of the method: as §5
Penicillium [18] = experiment: The compound was evaluated for zone inhibition against Penicillium sp (MF5014) using disk diffusion assay; 22 Fuzzy edges; summary of the method: as §1
Diutina rugosa = experiment: The compound was tested for antifungal activity against Candida rugosa MY1022 using agar dilution assay; summary of the method: as §3
Candida tropicalis [19] = experiment: The compound was tested for antifungal activity against Candida tropicalis MY1012 using agar dilution assay; summary of the method: as §4
Cryptococcus neoformans [20] = experiment: The compound was tested for antifungal activity against Cryptococcus neoformans MY1146 using agar dilution assay; summary of the method: as §4
Candida tropicalis [21] = experiment: The compound was evaluated for zone inhibition against Candida tropicalis MY1012 using disk diffusion assay; 25 Fuzzy edges; summary of the method: as §5
Trichoderma viride = experiment: The compound was evaluated for zone inhibition against Trichoderma lignorum (MF3560) using disk diffusion assay; 24 Fuzzy edges; summary of the method: as §1
Penicillium italicum = experiment: The compound was tested for antifungal activity against Penicillium italicum MF2819 using agar dilution assay; summary of the method: as §4
Trichoderma = experiment: The compound was evaluated for zone inhibition against Trichoderma sp (MF4064) using disk diffusion assay; summary of the method: as §1
Cryptococcus neoformans [22] = experiment: The compound was tested for antifungal activity against Cryptococcus neoformans MY1051 using agar dilution assay; summary of the method: as §4
Candida tropicalis [23] = experiment: The compound was tested for antifungal activity against Candida tropicalis MY1011 using agar dilution assay; summary of the method: as §4
Candida albicans [24] = experiment: The compound was tested for antifungal activity against Candida albicans MY0992 using agar dilution assay; summary of the method: as §3
Candida parapsilosis [25] = experiment: The compound was tested for antifungal activity against Candida parapsilosis MY1010 using agar dilution assay; details: Lodderomyces parapsilosis; summary of the method: as §3
[26] = test system: Meyerozyma guilliermondii; experiment: The compound was tested for antifungal activity against Candida guilliermondii MY1019 using agar dilution assay; summary of the method: as §3
Candida albicans [27] = experiment: The compound was tested for antifungal activity against Candida albicans MY1058 using agar dilution assay; summary of the method: as §3
Kluyveromyces marxianus [28] = experiment: The compound was evaluated for zone inhibition against Kluyveromyces fragilis MY1113 using disk diffusion assay; 13 Fuzzy edges; summary of the method: as §1
Saccharomyces cerevisiae [29] = experiment: The compound was tested for antifungal activity against Saccharomyces cerevisiae MY1027 using agar dilution assay; summary of the method: as §4
Aspergillus fumigatus = experiment: The compound was tested for antifungal activity against Aspergillus fumigatus MF4839 using agar dilution assay; summary of the method: as §3

MIC (Candida albicans [2]): 32 µg/mL (≈ 135 µM)
MIC (Candida parapsilosis [3]): 32 µg/mL (≈ 135 µM)
MIC (Pichia kudriavzevii): 32 µg/mL (≈ 135 µM)
MIC (Candida albicans [7]): 32 µg/mL (≈ 135 µM)
MIC (Nakaseomyces glabratus [8]): 16 µg/mL (≈ 67.7 µM)
MIC (Candida albicans [10]): 16 µg/mL (≈ 67.7 µM)
MIC (Kluyveromyces marxianus [11]): 16 µg/mL (≈ 67.7 µM)
MIC (Candida albicans [15]): 16 µg/mL (≈ 67.7 µM)
MIC (Aspergillus flavus): 16 µg/mL (≈ 67.7 µM)
MIC (Diutina rugosa): 32 µg/mL (≈ 135 µM)
MIC (Candida tropicalis [19]): 8 µg/mL (≈ 33.8 µM)
MIC (Cryptococcus neoformans [20]): 4 µg/mL (≈ 16.9 µM)
MIC (Penicillium italicum): 4 µg/mL (≈ 16.9 µM)
MIC (Cryptococcus neoformans [22]): 4 µg/mL (≈ 16.9 µM)
MIC (Candida tropicalis [23]): 32 µg/mL (≈ 135 µM)
MIC (Candida albicans [24]): 32 µg/mL (≈ 135 µM)
MIC (Candida parapsilosis [25]): 16 µg/mL (≈ 67.7 µM)
MIC [26]: 16 µg/mL (≈ 67.7 µM)
MIC (Candida albicans [27]): 32 µg/mL (≈ 135 µM)
MIC (Saccharomyces cerevisiae [29]): 8 µg/mL (≈ 33.8 µM)
MIC (Aspergillus fumigatus): 16 µg/mL (≈ 67.7 µM)
Compound: CCCCCCCCCCCCn1ccnc1
Inhibition zone (Ustilago maydis): 28 mm
Inhibition zone (Saccharomyces cerevisiae [1]): 16.8 mm
Inhibition zone (Nakaseomyces glabratus [4]): 11 mm
Inhibition zone (Saccharomyces cerevisiae [5]): 14.4 mm
Inhibition zone (Fusarium oxysporum): 18 mm
Inhibition zone (Penicillium [6]): 25 mm
Inhibition zone (Papiliotrema laurentii [9]): 22 mm
Inhibition zone (Rhizomucor miehei): 15 mm
Inhibition zone (Saccharomyces cerevisiae [12]): 9 mm
Inhibition zone (Phoma): 23 mm
Inhibition zone (Saccharomyces cerevisiae [13]): 15 mm
Inhibition zone (Penicillium [14]): 21 mm
Inhibition zone (Naganishia albida): 23 mm
Inhibition zone (Cephalosporium): 13 mm
Inhibition zone (Papiliotrema laurentii [16]): 16 mm
Inhibition zone (Saccharomyces cerevisiae [17]): 15.8 mm
Inhibition zone (Cercospora beticola): 22 mm
Inhibition zone (Penicillium [18]): 22 mm
Inhibition zone (Candida tropicalis [21]): 25 mm
Inhibition zone (Trichoderma viride): 24 mm
Inhibition zone (Trichoderma): 18 mm
Inhibition zone (Kluyveromyces marxianus [28]): 13 mm

Reference: ChEMBL document CHEMBL1123822, “Lysosomotropic agents. 7. Broad-spectrum antifungal activity of lysosomotropic detergents” (1987)
